Test results: ChEMBL document CHEMBL2046406 (J Med Chem, 2012)
Activity calls are given as the source filed them. No cut-off for these calls is given here.

How the values were obtained:
[1] = target: T1, Mu-type opioid receptor (Homo sapiens, UniProt P35372); assay: biochemical; type: cell-based, CHO
[2] = target: T2, Kappa-type opioid receptor (Homo sapiens, UniProt P41145); assay: biochemical; type: cell-based, CHO
[3] = target: Delta-type opioid receptor (Homo sapiens, UniProt P41143); assay: Displacement of [3H]-naltrindole from human delta opioid receptor expressed in CHO cells after 3 hrs by scintillation counting; type: cell-based
Outline: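 CHO membranes expressing human KOR or DOR incubated with radioligand and 12 compound concentrations in 1 mL 50 mM Tris-HCl, pH 7.5, at 25 °C. […] Nonspecific binding with 10 μM naloxone. Three experiments in triplicate.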

[4] = species on record: Homo sapiens; assay: Selectivity index, ratio of inhibition of human delta opioid receptor to inhibition of human mu opioid receptor
[5] = species on record: Homo sapiens; assay: Selectivity index, ratio of inhibition of human kappa opioid receptor to inhibition of human mu opioid receptor
[6] = target: T1, Mu-type opioid receptor; assay: Agonist activity at human mu opioid receptor expressed in CHO cells assessed as stimulation of […]GTPgammaS binding after 60 mins by scintillation counting relative to control; type: functional, cell-based
[7] = target: T1, Mu-type opioid receptor; assay: Antagonist activity at human mu opioid receptor expressed in CHO cells assessed as inhibition of DAMGO-induced […]GTPgammaS binding after 60 mins by scintillation counting; type: functional, cell-based; conditions: read-out: IC50
[8] = target: T1, Mu-type opioid receptor; assay: Antagonist activity at human mu opioid receptor expressed in CHO cells assessed as inhibition of DAMGO-induced […]GTPgammaS binding after 60 mins by scintillation counting relative to control; type: functional, cell-based
[9] = target: T2, Kappa-type opioid receptor; assay: Agonist activity at human kappa opioid receptor expressed in CHO cells assessed as stimulation of […]GTPgammaS binding after 60 mins by scintillation counting; type: functional, cell-based
[10] = target: T2, Kappa-type opioid receptor; assay: Agonist activity at human kappa opioid receptor expressed in CHO cells assessed as stimulation of […]GTPgammaS binding after 60 mins by scintillation counting relative to control; type: functional, cell-based
Outline: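 Membranes from CHO cells stably expressing human KOR (15 μg protein per tube) or MOR (7.5 μg protein per tube). Nonspecific binding with 10 μM GTPγS. Filtration, then scintillation counting. Triplicate, at least three experiments.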

[11] = target: T2, Kappa-type opioid receptor; assay: Antagonist activity at human kappa opioid receptor expressed in CHO cells assessed as inhibition of U50488-induced […]GTPgammaS binding after 60 mins by scintillation counting; type: functional, cell-based
Outline: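 κ antagonism: hKOR-CHO membranes incubated with compound plus 100 nM U50,488.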

[12] = species on record: Homo sapiens; assay: Selectivity index, ratio of inhibition of human delta opioid receptor to inhibition of human kappa opioid receptor

T1 sequence (P35372 whole entry): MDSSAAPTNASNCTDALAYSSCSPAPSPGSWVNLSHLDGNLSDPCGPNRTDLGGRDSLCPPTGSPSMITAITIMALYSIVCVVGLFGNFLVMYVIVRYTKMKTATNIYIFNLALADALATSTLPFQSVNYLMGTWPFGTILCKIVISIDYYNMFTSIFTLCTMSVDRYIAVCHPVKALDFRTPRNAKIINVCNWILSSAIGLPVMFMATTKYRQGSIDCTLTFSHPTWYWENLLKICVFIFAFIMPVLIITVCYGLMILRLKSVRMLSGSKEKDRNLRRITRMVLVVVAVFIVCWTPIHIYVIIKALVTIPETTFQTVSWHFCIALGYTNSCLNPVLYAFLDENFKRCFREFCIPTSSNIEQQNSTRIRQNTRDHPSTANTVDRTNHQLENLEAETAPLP
Sequence of Delta-type opioid receptor (P41143 whole entry): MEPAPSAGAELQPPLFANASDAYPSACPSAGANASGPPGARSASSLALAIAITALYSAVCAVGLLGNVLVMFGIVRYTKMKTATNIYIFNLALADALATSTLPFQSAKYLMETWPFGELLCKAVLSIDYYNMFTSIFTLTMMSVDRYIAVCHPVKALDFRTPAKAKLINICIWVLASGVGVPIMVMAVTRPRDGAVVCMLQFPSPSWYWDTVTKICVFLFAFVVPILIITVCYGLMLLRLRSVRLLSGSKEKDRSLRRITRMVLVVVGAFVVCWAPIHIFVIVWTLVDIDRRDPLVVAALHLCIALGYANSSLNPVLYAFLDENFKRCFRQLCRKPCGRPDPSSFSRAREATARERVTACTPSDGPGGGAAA
T2 sequence (P41145 whole entry): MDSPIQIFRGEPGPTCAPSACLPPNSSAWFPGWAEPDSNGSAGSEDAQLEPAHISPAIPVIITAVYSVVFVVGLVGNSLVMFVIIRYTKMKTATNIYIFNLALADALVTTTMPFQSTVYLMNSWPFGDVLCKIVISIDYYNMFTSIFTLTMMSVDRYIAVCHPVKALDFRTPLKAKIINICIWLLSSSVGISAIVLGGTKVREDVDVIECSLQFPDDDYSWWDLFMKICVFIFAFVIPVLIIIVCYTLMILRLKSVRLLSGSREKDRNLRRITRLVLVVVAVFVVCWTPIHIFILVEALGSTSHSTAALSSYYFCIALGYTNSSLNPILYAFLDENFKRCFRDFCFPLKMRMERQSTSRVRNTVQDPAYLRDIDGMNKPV

Row | Compound | Ki [1] | Ki [2] | Ki [3] | Selectivity ratio [4] | Selectivity ratio [5] | Emax [6] | IC50 [7] | Imax [8] | EC50 [9] | Emax [10] | Activity [11] | Selectivity ratio [12]
1 | c1cc2c(cc1CNc1ccc3c(c1)[C@@]14CCCC[C@H]1[C@@H](C3)N(CC1CC1)CC4)OCO2 | 0.17 nM | 0.53 nM | 20 nM | 3 | 120 | 18% | 0.21 nM | 72% | 0.077 nM | 120% | inactive | –
2 | Clc1ccc(CNc2ccc3c(c2)[C@@]24CCCC[C@H]2[C@@H](C3)N(CC2CCC2)CC4)cc1 | 1.7 nM | 4.5 nM | 100 nM | 3 | 59 | – | – | – | – | – | – | –
3 | CN(Cc1cccc(O)c1)c1ccc2c(c1)[C@@]13CCCC[C@H]1[C@@H](C2)N(CC1CCC1)CC3 | 17 nM | 23 nM | 170 nM | – | 10 | – | – | – | – | – | – | 10
4 | COc1cccc(CN(C)c2ccc3c(c2)[C@@]24CCCC[C@H]2[C@@H](C3)N(CC2CCC2)CC4)c1 | 13 nM | 25 nM | 350 nM | 2 | 27 | – | – | – | – | – | – | –
5 | Oc1cccc(CNc2ccc3c(c2)[C@@]24CCCC[C@H]2[C@@H](C3)N(CC2CC2)CC4)c1 | 0.16 nM | 0.36 nM | 41 nM | 2 | 260 | 27% | 3.5 nM | 79% | 3.9 nM | 98% | inactive | –
6 | COc1cccc(CNc2ccc3c(c2)[C@@]24CCCC[C@H]2[C@@H](C3)N(CC2CC2)CC4)c1 | 0.51 nM | 1.5 nM | 110 nM | 3 | 220 | 23% | 2 nM | 77% | 0.43 nM | 130% | inactive | –
7 | COc1ccccc1CNc1ccc2c(c1)[C@@]13CCCC[C@H]1[C@@H](C2)N(CC1CC1)CC3 | 1.2 nM | 1.3 nM | 160 nM | – | 130 | – | – | – | – | – | – | 130
8 | COc1ccccc1CNc1ccc2c(c1)[C@@]13CCCC[C@H]1[C@@H](C2)N(CC1CCC1)CC3 | 2.7 nM | 2.2 nM | 61 nM | – | 28 | – | – | – | – | – | – | 28
9 | CN(Cc1ccc(O)cc1)c1ccc2c(c1)[C@@]13CCCC[C@H]1[C@@H](C2)N(CC1CCC1)CC3 | 3.2 nM | 4.1 nM | 530 nM | – | 170 | – | – | – | – | – | – | 170
10 | CN(Cc1ccc(Cl)cc1)c1ccc2c(c1)[C@@]13CCCC[C@H]1[C@@H](C2)N(CC1CCC1)CC3 | 26 nM | 27 nM | 730 nM | – | 28 | – | – | – | – | – | – | 28
11 | c1ccc(CNc2ccc3c(c2)[C@@]24CCCC[C@H]2[C@@H](C3)N(CC2CC2)CC4)cc1 | – | – | – | – | 112 | – | – | – | – | – | – | 112
12 | COc1ccccc1CN(C)c1ccc2c(c1)[C@@]13CCCC[C@H]1[C@@H](C2)N(CC1CCC1)CC3 | 14 nM | 19 nM | 190 nM | – | 14 | – | – | – | – | – | – | 14
13 | COc1ccc(CN(C)c2ccc3c(c2)[C@@]24CCCC[C@H]2[C@@H](C3)N(CC2CCC2)CC4)cc1 | 9.5 nM | 8.5 nM | 290 nM | – | 34 | – | – | – | – | – | – | 34
14 | c1ccc(CNc2ccc3c(c2)[C@@]24CCCC[C@H]2[C@@H](C3)N(CC2CCC2)CC4)cc1 | – | – | – | 2 | 76 | – | – | – | – | – | – | –
15 | Oc1cccc(CNc2ccc3c(c2)[C@@]24CCCC[C@H]2[C@@H](C3)N(CC2CCC2)CC4)c1 | 0.32 nM | 1.9 nM | 230 nM | 6 | 720 | 30% | 4.8 nM | 74% | – | – | – | –
16 | C[C@@H](NC(=O)[C@@H](N)Cc1ccc(O)cc1)C(=O)NCC(=O)N(C)[C@@H](Cc1ccccc1)C(=O)NCCO | – | – | – | – | – | – | – | inactive | – | – | – | –
